# HePTP inhibitor – blocks human HePTP tyrosine phosphatase. P35236. AID 521. 0.64% of 110,000 active. inhibition, % at 20 µM. recombinant HePTP phosphatase activity, OD absorbance; in the data active means inhibition above about 50%;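 further: plate controls were vehicle for no effect and reference inhibitor for full effect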
# Target sequence (P35236 whole entry, looked up): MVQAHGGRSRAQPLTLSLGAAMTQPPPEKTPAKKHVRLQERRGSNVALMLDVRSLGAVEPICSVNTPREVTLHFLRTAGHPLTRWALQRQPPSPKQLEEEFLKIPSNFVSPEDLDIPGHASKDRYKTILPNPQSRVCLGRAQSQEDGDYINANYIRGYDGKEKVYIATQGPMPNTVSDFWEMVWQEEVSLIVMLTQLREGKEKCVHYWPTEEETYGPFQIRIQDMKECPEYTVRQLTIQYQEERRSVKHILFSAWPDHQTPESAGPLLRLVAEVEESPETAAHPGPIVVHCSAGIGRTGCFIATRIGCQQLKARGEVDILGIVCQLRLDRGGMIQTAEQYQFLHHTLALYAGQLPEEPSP
# SF1 activator – activators of human nuclear receptor SF-1; Q13285; CHO-K1 Gal4-SF-1 LBD luciferase reporter; % increase over DMSO SF-1-specific signal; activation, % at 10 µM; 1.9% of 65,000 active; AID 522;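 active means activation above the mean activation of all tested compounds plus 3 SD, cut at about 50% in these data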
#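 Material: Transient Gal4-SF-1 LBD reporter, CHO-K1 | Input: 4,000 cells/well | Dosing: One dose, 10 µM compound, 1% DMSO | Incubation: 20 h compound treatment, 37 °C | Detection: SteadyLite luciferase luminescence | Evaluation: Percent activation relative to DMSO median and mock-transfected background | Benchmarks: DMSO-treated SF-1-transfected cells as negative, DMSO-treated mock-transfected cells lacking SF-1 as background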
# MMP-13 inhibitor – inhibitors of human MMP13; MMP-13 fTHP FRET cleavage, Mca fluorescence; P45452; 0.07% of 65,000 active; inhibition, % at 4 µM; AID 570;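 active means inhibition above the mean of compound-free control plate wells plus 3 SD, cut at about 14% in these data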;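 further: 0% = DMSO wells and 100% = wells with reference MMP-13 inhibitor after basal subtraction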
# AP complement – orthogonal test for alternative complement pathway inhibitors | 0.08% of 62,000 active | Human serum alternative complement pathway, LPS-coated ELISA, C3 deposition; tested in compound mixtures | inhibition, % at 5 µM;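 active means inhibition above 30% in each of the two pooled mixtures holding the compound, so the lower value exceeds 30%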;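 further: 0% = serum in Mg-EGTA without compound and 100% = EDTA serum blank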
#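 Test system – human serum alternative complement pathway, C3 deposition on LPS-coated wells · Buffer or medium – diluted human serum in Mg2+-EGTA GVB++ · Compound dosing – 5 µM each compound, pools of ten, 50 µM per pool · Schedule – 1 h serum-compound exposure at 37 °C · Measured by – Anti-C3 ELISA, OD 450 nm · Read-out basis – percent inhibition of C3 deposition onto LPS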
# Ec RNAP inh – inhibitors of Escherichia coli RNA polymerase | P0A8V2 | E. coli RNA polymerase, fluorescence transcription assay | inhibition, %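 (tested at 10 µM)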 | 0.2% of 62,000 active | AID 559; in the data active means inhibition above about 20%;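 further: 0% = enzyme without compound and 100% = no enzyme blank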
# RORA act – activates the human nuclear receptor RORA; P35398; 1.5% of 65,000 active; CHO-K1 Gal4-RORA LBD luciferase reporter, luminescence; percent increase over mock-subtracted basal signal; activation, % at 10 µM; AID 560;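 active means activation above the mean of all tested compounds plus 3 SD, cut at about 49% in these data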;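 further: 0% = DMSO-treated RORA cells and 100% = added signal equal to DMSO minus mock-transfected cells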
# * marks the source's active call; other numbers are inactive results; / = not tested or not shown. In the library only some 2.4% were active in any assay of this set; here they are far more common.
SMILES,HePTP inhibitor,SF1 activator,MMP-13 inhibitor,AP complement,Ec RNAP inh,RORA act
COc1ccccc1OCCCn1cc(C(=O)c2ccco2)c2ccccc21,3.9,51.7*,-0.2,9.9,4.4,64.9*
O=C(C1CC(c2ccc(Cl)c(Cl)c2)=NO1)N1CCC2(CC1)OCCO2 (centres undefined),5.9,29.7,3.0,6.3,5.1,73.2*
CCOc1ccc(N2C(=O)/C(=C/c3ccc(Br)o3)C(=O)NC2=S)cc1,101.0*,/,/,/,/,/
O=C1NC(=O)C(CCc2ccncc2)(c2ccccc2)C(=O)N1,-7.8,-5.8,37.0*,-2.1,7.1,-7.3
O=C(CF)NC(=C(Cl)Cl)P(=O)(c1ccccc1)c1ccccc1,103.0*,/,/,/,/,/
O=c1[nH]c(=O)n(Cc2ccccc2)c(O)c1C=C1C=Nc2ccccc21,9.3,/,/,/,/,/
CCOC(C(=O)OCC(O)CN(CC)CC)(c1ccccc1)c1ccccc1 (centres undefined),5.2,6.0,-1.3,-7.3,22.4*,-4.2
Cc1c(-c2ccc(C=C3C(=O)NC(=S)NC3=O)o2)ccc([N+](=O)[O-])c1C,-13.0,/,/,/,/,/
CN1C(=O)NC(=O)/C(=C/c2ccc(Br)o2)C1=O,76.2*,/,/,/,/,/
COC(=O)COc1ccc(C=C2C(=O)NC(=O)NC2=O)cc1,1.7,/,/,/,/,/
Cc1cccc(N2C(=O)NC(=O)C(=Cc3ccco3)C2=O)c1,15.6,/,/,/,/,/
O=C1NC(=O)N(c2cccc(Br)c2)C(=O)/C1=C/c1ccco1,101.9*,/,/,/,/,/
Nc1ccccc1N=Cc1c(O)n(CCC2=CCCCC2)c(=O)[nH]c1=O,1.5,78.5*,-17.0,7.5,2.7,43.8
COc1cccc(-n2nc(C(=O)N3CCC4(CC3)OCCO4)c3ccccc3c2=O)c1,-4.6,12.8,5.4,4.3,2.0,-21.3
COc1cc(/C=C/[N+](=O)[O-])cc(Br)c1O,-3.6,/,/,/,/,/
CN(C)CCN=Cc1c(O)n(CCC2=CCCCC2)c(=O)[nH]c1=O,6.8,-9.7,1.0,6.2,6.5,-17.8
O=c1[nH]c(=S)n(-c2ccccc2F)c(O)c1C=C1C=CC=N1,102.6*,/,/,/,/,/
Cn1cc(/C=C2\C(=O)NC(=O)N(Cc3ccccc3)C2=O)c2ccccc21,-14.6,/,/,/,/,/
COc1cccc(C2=NOC(C(=O)N3CCC4(CC3)OCCO4)C2)c1 (centres undefined),6.7,56.5*,0.1,10.4,3.1,25.5
CC(C)N(CCC(C(N)=O)(c1ccccc1)c1ccccn1)C(C)C (centres undefined),-13.3,-17.1,-10.8,-9.2,6.1,-18.5
O=C(C1CCCO1)N1CCC2(CC1)OCCO2 (centres undefined),-8.4,-3.0,0.7,-19.6,6.7,-15.9
O=c1c2ccccc2[se]n1-c1ccccc1,-9.5,-25.3,2.6,-2.4,36.7*,-22.1
CN1C(=O)NC(=O)/C(=C/c2ccc(-c3ccc([N+](=O)[O-])cc3)o2)C1=O,-3.6,/,/,/,/,/
CC1CN(c2ccc([N+](=O)[O-])c(NCCO)c2)CCN1 (centres undefined),-14.4,/,/,/,/,/
Cc1ccc(NC(=O)C(Cl)(Cl)Cl)cc1Cl,2.0,/,/,/,/,/
COc1ccc(C2NCc3ccc4c(c3-n3cccc32)OCO4)cc1O (centres undefined),-1.5,21.1,-5.0,-0.2,7.7,49.5*

# Assay outcomes (PubChem)
